According to ChEMBL document CHEMBL4138284, “Biomimetic Stereoselective Sulfa-Michael Addition Leads to Platensimycin and Platencin Sulfur Analogues against Methicillin-Resistant Staphylococcus aureus” (J Nat Prod, 2018):
Converted amounts (≈) assume the structure as drawn.

How the values were obtained:
[1] = Stability of the compound in PBS at pH 7.1 at 0.1 mg/ml after 16 hrs by HPLC analysis; format: physicochemical; settings: buffer, pH 7.1, 16 h
Procedure, shortened: (§1)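 Compound at 0.1 mg mL−1 dissolved in 1 mM PBS at the stated pH. Held at 37 °C for 16 h. Remaining compound and retro-Michael reversion products analysed by HPLC.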

Staphylococcus aureus [2] = experiment: Antibacterial activity against Staphylococcus aureus ATCC 29213 incubated overnight by agar dilution method; format: functional
Procedure, shortened: (§2)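 MIC by agar dilution. Strains were grown overnight in LB broth and diluted, then about 10^4 CFU (2 μL spots) were spotted onto LB agar plates containing test compound at 0.5 to 8 μg mL−1 agar. Plates were incubated overnight at 37 °C and inspected for growth. Clinical MSSA and MRSA isolates came from local hospitals.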

Staphylococcus aureus [3] = experiment: Antibacterial activity against methicillin-sensitive Staphylococcus aureus isolate 1 incubated overnight by agar dilution method; format: functional; procedure, shortened: as §2
Staphylococcus aureus [4] = experiment: Antibacterial activity against methicillin-resistant Staphylococcus aureus isolate 5 incubated overnight by agar dilution method; format: functional; procedure, shortened: as §2
Staphylococcus aureus [5] = experiment: Antibacterial activity against methicillin-sensitive Staphylococcus aureus isolate 3 incubated overnight by agar dilution method; format: functional; procedure, shortened: as §2
Staphylococcus aureus [6] = experiment: Antibacterial activity against methicillin-resistant Staphylococcus aureus isolate 6 incubated overnight by agar dilution method; format: functional; procedure, shortened: as §2
Staphylococcus aureus [7] = experiment: Antibacterial activity against methicillin-resistant Staphylococcus aureus isolate 7 incubated overnight by agar dilution method; format: functional; procedure, shortened: as §2
[8] = Stability of the compound in PBS at pH 5.8 at 0.1 mg/ml after 16 hrs by HPLC analysis; format: physicochemical; settings: buffer, pH 5.8, 16 h; procedure, shortened: as §1
Staphylococcus aureus [9] = experiment: Antibacterial activity against methicillin-resistant Staphylococcus aureus isolate 10 incubated overnight by agar dilution method; format: functional; procedure, shortened: as §2
Staphylococcus aureus [10] = experiment: Antibacterial activity against methicillin-resistant Staphylococcus aureus isolate 8 incubated overnight by agar dilution method; format: functional; procedure, shortened: as §2
Staphylococcus aureus [11] = experiment: Antibacterial activity against methicillin-resistant Staphylococcus aureus isolate 9 incubated overnight by agar dilution method; format: functional; procedure, shortened: as §2
Staphylococcus aureus [12] = experiment: Antibacterial activity against methicillin-resistant Staphylococcus aureus isolate 11 incubated overnight by agar dilution method; format: functional; procedure, shortened: as §2
Staphylococcus aureus [13] = experiment: Antibacterial activity against methicillin-sensitive Staphylococcus aureus isolate 2 incubated overnight by agar dilution method; format: functional; procedure, shortened: as §2
Staphylococcus aureus [14] = experiment: Antibacterial activity against methicillin-sensitive Staphylococcus aureus isolate 4 incubated overnight by agar dilution method; format: functional; procedure, shortened: as §2

Structure (SMILES): C[C@]12C[C@]34C[C@@H]1C[C@H](O2)[C@H]3[C@](C)(CCC(=O)Nc1c(O)ccc(C(=O)O)c1O)C(=O)C[C@@H]4SC(=O)c1ccccc1
- Stability [1]: Stable
- MIC (Staphylococcus aureus [2]): 1 µg/mL (≈ 1.73 µM)
- MIC (Staphylococcus aureus [3]): 1 µg/mL (≈ 1.73 µM)
- MIC (Staphylococcus aureus [4]): 2 µg/mL (≈ 3.45 µM)
- MIC (Staphylococcus aureus [5]): 1 µg/mL (≈ 1.73 µM)
- MIC (Staphylococcus aureus [6]): 1 µg/mL (≈ 1.73 µM)
- MIC (Staphylococcus aureus [7]): 2 µg/mL (≈ 3.45 µM)
- Stability [8]: Stable
- MIC (Staphylococcus aureus [9]): 1 µg/mL (≈ 1.73 µM)
- MIC (Staphylococcus aureus [10]): 1 µg/mL (≈ 1.73 µM)
- MIC (Staphylococcus aureus [11]): 1 µg/mL (≈ 1.73 µM)
- MIC (Staphylococcus aureus [12]): 2 µg/mL (≈ 3.45 µM)
- MIC (Staphylococcus aureus [13]): 1 µg/mL (≈ 1.73 µM)
- MIC (Staphylococcus aureus [14]): 1 µg/mL (≈ 1.73 µM)

Structure (SMILES): CCS[C@H]1CC(=O)[C@@](C)(CCC(=O)Nc2c(O)ccc(C(=O)O)c2O)[C@@H]2[C@@H]3C[C@H]4C[C@]12C[C@]4(C)O3
- Stability [1]: Stable
- MIC (Staphylococcus aureus [2]): 0.5 µg/mL (≈ 0.993 µM)
- MIC (Staphylococcus aureus [3]): 0.5 µg/mL (≈ 0.993 µM)
- MIC (Staphylococcus aureus [4]): 1 µg/mL (≈ 1.99 µM)
- MIC (Staphylococcus aureus [5]): 1 µg/mL (≈ 1.99 µM)
- MIC (Staphylococcus aureus [6]): 2 µg/mL (≈ 3.97 µM)
- MIC (Staphylococcus aureus [7]): 1 µg/mL (≈ 1.99 µM)
- Stability [8]: Stable
- MIC (Staphylococcus aureus [9]): 1 µg/mL (≈ 1.99 µM)
- MIC (Staphylococcus aureus [10]): 1 µg/mL (≈ 1.99 µM)
- MIC (Staphylococcus aureus [11]): 1 µg/mL (≈ 1.99 µM)
- MIC (Staphylococcus aureus [12]): 1 µg/mL (≈ 1.99 µM)
- MIC (Staphylococcus aureus [13]): 0.5 µg/mL (≈ 0.993 µM)
- MIC (Staphylococcus aureus [14]): 1 µg/mL (≈ 1.99 µM)

Structure (SMILES): COc1ccc(C(=O)S[C@H]2CC(=O)[C@@](C)(CCC(=O)Nc3c(O)ccc(C(=O)O)c3O)[C@@H]3[C@@H]4C[C@H]5C[C@]23C[C@]5(C)O4)cc1
- Stability [1]: Stable
- MIC (Staphylococcus aureus [2]): 1 µg/mL (≈ 1.64 µM)
- MIC (Staphylococcus aureus [3]): 1 µg/mL (≈ 1.64 µM)
- MIC (Staphylococcus aureus [4]): 2 µg/mL (≈ 3.28 µM)
- MIC (Staphylococcus aureus [5]): 1 µg/mL (≈ 1.64 µM)
- MIC (Staphylococcus aureus [6]): 1 µg/mL (≈ 1.64 µM)
- MIC (Staphylococcus aureus [7]): 2 µg/mL (≈ 3.28 µM)
- Stability [8]: Stable
- MIC (Staphylococcus aureus [9]): 1 µg/mL (≈ 1.64 µM)
- MIC (Staphylococcus aureus [10]): 1 µg/mL (≈ 1.64 µM)
- MIC (Staphylococcus aureus [11]): 1 µg/mL (≈ 1.64 µM)
- MIC (Staphylococcus aureus [12]): 2 µg/mL (≈ 3.28 µM)
- MIC (Staphylococcus aureus [13]): 1 µg/mL (≈ 1.64 µM)
- MIC (Staphylococcus aureus [14]): 1 µg/mL (≈ 1.64 µM)

Structure (SMILES): C=C1C[C@@]23CCC1C[C@@H]2[C@](C)(CCC(=O)Nc1c(O)ccc(C(=O)O)c1O)C(=O)C[C@@H]3SC(C)=O (single isomer, unassigned)
- Stability [1]: Stable
- MIC (Staphylococcus aureus [2]): 4 µg/mL (≈ 7.97 µM)
- MIC (Staphylococcus aureus [3]): 1 µg/mL (≈ 1.99 µM)
- MIC (Staphylococcus aureus [4]): 2 µg/mL (≈ 3.99 µM)
- MIC (Staphylococcus aureus [5]): 1 µg/mL (≈ 1.99 µM)
- MIC (Staphylococcus aureus [6]): 2 µg/mL (≈ 3.99 µM)
- MIC (Staphylococcus aureus [7]): 2 µg/mL (≈ 3.99 µM)
- Stability [8]: Stable
- MIC (Staphylococcus aureus [9]): 2 µg/mL (≈ 3.99 µM)
- MIC (Staphylococcus aureus [10]): 2 µg/mL (≈ 3.99 µM)
- MIC (Staphylococcus aureus [11]): 2 µg/mL (≈ 3.99 µM)
- MIC (Staphylococcus aureus [12]): 4 µg/mL (≈ 7.97 µM)
- MIC (Staphylococcus aureus [13]): 1 µg/mL (≈ 1.99 µM)
- MIC (Staphylococcus aureus [14]): 1 µg/mL (≈ 1.99 µM)

Structure (SMILES): C=C1C[C@@]23CCC1C[C@@H]2[C@](C)(CCC(=O)Nc1c(O)ccc(C(=O)O)c1O)C(=O)C[C@@H]3Sc1ccc(C)cc1 (single isomer, unassigned)
- MIC (Staphylococcus aureus [2]): 2 µg/mL (≈ 3.64 µM)
- MIC (Staphylococcus aureus [3]): 1 µg/mL (≈ 1.82 µM)
- MIC (Staphylococcus aureus [4]): 2 µg/mL (≈ 3.64 µM)
- MIC (Staphylococcus aureus [5]): 0.5 µg/mL (≈ 0.91 µM)
- MIC (Staphylococcus aureus [6]): 1 µg/mL (≈ 1.82 µM)
- MIC (Staphylococcus aureus [7]): 2 µg/mL (≈ 3.64 µM)
- MIC (Staphylococcus aureus [9]): 1 µg/mL (≈ 1.82 µM)
- MIC (Staphylococcus aureus [10]): 1 µg/mL (≈ 1.82 µM)
- MIC (Staphylococcus aureus [11]): 1 µg/mL (≈ 1.82 µM)
- MIC (Staphylococcus aureus [12]): 2 µg/mL (≈ 3.64 µM)
- MIC (Staphylococcus aureus [13]): 0.5 µg/mL (≈ 0.91 µM)
- MIC (Staphylococcus aureus [14]): 0.5 µg/mL (≈ 0.91 µM)

Structure (SMILES): CC(=O)NC[C@H]1CN(c2ccc(N3CCOCC3)c(F)c2)C(=O)O1 [LINEZOLID]
- MIC (Staphylococcus aureus [2]): 1 µg/mL (≈ 2.96 µM)
- MIC (Staphylococcus aureus [3]): 1 µg/mL (≈ 2.96 µM)
- MIC (Staphylococcus aureus [4]): 1 µg/mL (≈ 2.96 µM)
- MIC (Staphylococcus aureus [5]): 1 µg/mL (≈ 2.96 µM)
- MIC (Staphylococcus aureus [6]): 1 µg/mL (≈ 2.96 µM)
- MIC (Staphylococcus aureus [7]): 1 µg/mL (≈ 2.96 µM)
- MIC (Staphylococcus aureus [9]): 1 µg/mL (≈ 2.96 µM)
- MIC (Staphylococcus aureus [10]): 1 µg/mL (≈ 2.96 µM)
- MIC (Staphylococcus aureus [11]): 1 µg/mL (≈ 2.96 µM)
- MIC (Staphylococcus aureus [12]): 1 µg/mL (≈ 2.96 µM)
- MIC (Staphylococcus aureus [13]): 1 µg/mL (≈ 2.96 µM)
- MIC (Staphylococcus aureus [14]): 1 µg/mL (≈ 2.96 µM)

Structure (SMILES): C=C1C[C@@]23C=CC(=O)[C@@](C)(CCC(=O)Nc4c(O)ccc(C(=O)O)c4O)[C@@H]2C[C@@H]1CC3 [PLATENCIN]
- MIC (Staphylococcus aureus [2]): 1 µg/mL (≈ 2.35 µM)
- MIC (Staphylococcus aureus [3]): 1 µg/mL (≈ 2.35 µM)
- MIC (Staphylococcus aureus [4]): 1 µg/mL (≈ 2.35 µM)
- MIC (Staphylococcus aureus [5]): 1 µg/mL (≈ 2.35 µM)
- MIC (Staphylococcus aureus [6]): 1 µg/mL (≈ 2.35 µM)
- MIC (Staphylococcus aureus [7]): 1 µg/mL (≈ 2.35 µM)
- MIC (Staphylococcus aureus [9]): 1 µg/mL (≈ 2.35 µM)
- MIC (Staphylococcus aureus [10]): 1 µg/mL (≈ 2.35 µM)
- MIC (Staphylococcus aureus [11]): 1 µg/mL (≈ 2.35 µM)
- MIC (Staphylococcus aureus [12]): 1 µg/mL (≈ 2.35 µM)
- MIC (Staphylococcus aureus [13]): 1 µg/mL (≈ 2.35 µM)
- MIC (Staphylococcus aureus [14]): 1 µg/mL (≈ 2.35 µM)
